Measurements: ChEMBL document CHEMBL1806419, “18β-Glycyrrhetinic acid derivatives induced mitochondrial-mediated apoptosis through reactive oxygen species-mediated p53 activation in NTUB1 cells” (Bioorg Med Chem, 2011)
Active and inactive are the calls of the source. The rule behind the calls is not given here.

Columns and labels:
[1] = Cytotoxicity against human NTUB1 cells assessed as cell viability at 5 uM after 72 hrs by MTT assay relative to control; type: functional; conditions: NTUB1, 72 h, read-out: Activity
Procedure, shortened: (§1)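 Cells seeded 1800/well in 96-well plates, preincubated overnight at 37 °C, then exposed to graded concentrations for 72 h at 37 °C (NTUB1, PC3 in RPMI 1640; SV-HUC1 in F12; 10% FBS, 5% CO2). MTT (2 mg/mL) added 3 h, formazan dissolved in DMSO, absorbance 540 nm; viability as percent of control; IC50 by median-effect analysis, mean ± SD.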

[2] = Cytotoxicity against human NTUB1 cells assessed as cell viability at 30 uM after 72 hrs by MTT assay relative to control; type: functional; conditions: NTUB1, 72 h, read-out: Activity; procedure, shortened: as §1
[3] = Cytotoxicity against human NTUB1 cells assessed as cell viability at 3 uM after 72 hrs by MTT assay relative to control; type: functional; conditions: NTUB1, 72 h, read-out: Activity; procedure, shortened: as §1
[4] = Cytotoxicity against human NTUB1 cells assessed as cell viability at 50 uM after 72 hrs by MTT assay relative to control; type: functional; conditions: NTUB1, 72 h, read-out: Activity; procedure, shortened: as §1
[5] = Cytotoxicity against human NTUB1 cells assessed as cell viability at 10 uM after 72 hrs by MTT assay relative to control; type: functional; conditions: NTUB1, 72 h, read-out: Activity; procedure, shortened: as §1
[6] = Cytotoxicity against human NTUB1 cells after 72 hrs by MTT assay; type: functional, cell-based; conditions: NTUB1, 72 h; procedure, shortened: as §1
[7] = Cytotoxicity against human NTUB1 cells assessed as cytotoxic inhibition at 1 uM after 72 hrs by MTT assay relative to control; conditions: NTUB1, 72 h
PC-3 = experiment: Cytotoxicity against human PC3 cells after 72 hrs by MTT assay; type: functional, cell-based; procedure, shortened: as §1
[8] = Cytotoxicity against immortalized human SV-HUC1 cells after 72 hrs by MTT assay; type: cell-based; conditions: sv-huc1, 72 h; procedure, shortened: as §1
[9] = Decrease in ROS generation in human NTUB1 cells at 1 mM after 24 hrs by H2DCFDA staining based flow cytometeric analysis relative to control; type: functional; design: scale not given: the % may be the effect or the level left
Procedure, shortened: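 NTUB1 cells (3×10^5 per 6 cm dish) treated 24 h (20 µM cisplatin and 1 mM NAC controls; medium-only control); 10 µM H2DCFDA added 30 min before harvest; trypsinized, PBS-washed, DCF green fluorescence (525 nm band pass, region M1) measured immediately by flow cytometry; percent change vs control; mean ± SD, n = 3.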

[10] = Cell cycle arrest in human NTUB1 cells assessed as accumulation at subG1 phase at 1mM after 24 hrs by propidium iodide staining based flow cytometric analysis (reference value: 6.68%); type: functional
Procedure, shortened: (§2)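 8×10^5 NTUB1 cells plated, treated 24 h (alongside 10 µM cisplatin, 1 mM NAC, 50 µM H2O2 controls); harvested by trypsinization, fixed overnight in ice-cold MeOH at −20 °C, stained with 50 µg/mL propidium iodide plus 50 µg/mL RNase A in PBS 30 min at room temperature; cell-cycle phase fractions and sub-G1 (apoptotic) DNA content by FACScan flow cytometry; three independent experiments.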

[11] = Cell cycle arrest in human NTUB1 cells assessed as accumulation at G1 phase at 1 mM after 24 hrs by propidium iodide staining based flow cytometric analysis (reference value: 50.64%); type: functional; procedure, shortened: as §2
[12] = Cell cycle arrest in human NTUB1 cells assessed as accumulation at G2/M phase at 1 mM after 24 hrs by propidium iodide staining based flow cytometric analysis (reference value: 20.37%); type: functional; procedure, shortened: as §2
[13] = Cell cycle arrest in human NTUB1 cells assessed as accumulation at S phase at 1 mM after 24 hrs by propidium iodide staining based flow cytometric analysis (reference value: 20.37%); type: functional; procedure, shortened: as §2
[14] = Induction of apoptosis in human NTUB1 cells assessed as decrease in JC-1 aggregation at 10 uM after 24 hrs by flow cytometric analysis; type: functional; design: scale not given: the % may be the effect or the level left
Procedure, shortened: (§3)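 NTUB1 bladder carcinoma cells (3 × 10^5) in RPMI 1640 with 10% FBS at 37 °C, 5% CO2, exposed to test agent (10, 25 or 50 µM) with 10 µM CCCP as positive control. Stained 30 min with 1 µM JC-1 in medium, washed, trypsinised, resuspended in PBS/2% BSA. Flow cytometry read green monomer and red aggregate fluorescence; the aggregate/monomer ratio represents membrane potential.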

[15] = Induction of apoptosis in human NTUB1 cells assessed as increase in JC-1 probe monomers at 10 uM after 24 hrs by flow cytometric analysis; type: functional; procedure, shortened: as §3

Row | SMILES | IC50 [6] [µM] | also measured
1 | C=C(C)[C@@H]1CC[C@]2(C)[C@H](C(=O)C=C3[C@@H]4C[C@@](C)(C(=O)NC(C)C)CC[C@]4(C)CC[C@]32C)[C@@]1(C)CCC(=O)OC | 13.1 | viability at 5 µM [1]: 24%; viability at 30 µM [2]: 67%; viability at 3 µM [3]: 25%; viability at 50 µM [4]: 71%; viability at 10 µM [5]: 27%; cytotoxic inhibition at 1 µM [7]: 40%
2 | C=C(C)[C@@H]1CC[C@]2(C)[C@H](C(=O)C=C3[C@@H]4C[C@@](C)(C(=O)Nc5ccccc5)CC[C@]4(C)CC[C@]32C)[C@@]1(C)CCC(=O)O | 3.31 | 
3 | C=C(C)[C@@H]1CC[C@]2(C)[C@H](C(=O)C=C3[C@@H]4C[C@@](C)(C(=O)OCc5ccccc5)CC[C@]4(C)CC[C@]32C)[C@@]1(C)CCC(=O)NC(C)C | 30.1 | 
4 | C=C(C)[C@@H]1CC[C@]2(C)[C@H](C(=O)C=C3[C@@H]4C[C@@](C)(C(=O)NC(C)C)CC[C@]4(C)CC[C@]32C)[C@@]1(C)CCC(=O)OCC | 19.4 | Activity (PC-3): Active; Activity [8]: Non-toxic
5 | CC1(C)C(=O)CC[C@]2(C)[C@H]3C(=O)C=C4[C@@H]5C[C@@](C)(C(=O)OCc6ccccc6)CC[C@]5(C)CC[C@@]4(C)[C@]3(C)CC[C@@H]12 | 20.2 | 
6 | CC(=O)N[C@@H](CS)C(=O)O [ACETYLCYSTEINE] |  | Activity [9]: 26.1%; Activity [10]: 2.66%; Activity [11]: 44.4%; Activity [12]: 20.2%; Activity [13]: 29.2%
7 | C=C(C)[C@@H]1CC[C@]2(C)[C@H](C(=O)C=C3[C@@H]4C[C@@](C)(C(=O)OCc5ccccc5)CC[C@]4(C)CC[C@]32C)[C@@]1(C)CCC(=O)NCCC | 49.4 | 
8 | C=C(C)[C@@H]1CC[C@]2(C)[C@H](C(=O)C=C3[C@@H]4C[C@@](C)(C(=O)NC(C)C)CC[C@]4(C)CC[C@]32C)[C@@]1(C)CCC(=O)O | 17.5 | 
9 | CC1(C)OC(=O)CC[C@]2(C)[C@H]3C(=O)C=C4[C@@H]5C[C@@](C)(C(=O)O)CC[C@]5(C)CC[C@@]4(C)[C@]3(C)CC[C@@H]12 | 73.5 | 
10 | CC1(C)C(=O)CC[C@]2(C)[C@H]3C(=O)C=C4[C@@H]5C[C@@](C)(C(=O)O)CC[C@]5(C)CC[C@@]4(C)[C@]3(C)CC[C@@H]12 | 18.6 | 
11 | C=C(C)[C@@H]1CC[C@]2(C)[C@H](C(=O)C=C3[C@@H]4C[C@@](C)(C(=O)OCc5ccccc5)CC[C@]4(C)CC[C@]32C)[C@@]1(C)CCC(=O)OCC | 27.8 | 
12 | CC1(C)OC(=O)CC[C@]2(C)[C@H]3C(=O)C=C4[C@@H]5C[C@@](C)(C(=O)OCc6ccccc6)CC[C@]5(C)CC[C@@]4(C)[C@]3(C)CC[C@@H]12 | 57.6 | 
13 | CC1(C)OC(=O)CC[C@]2(C)[C@H]3C(=O)C=C4[C@@H]5C[C@@](C)(C(=O)Nc6ccccc6)CC[C@]5(C)CC[C@@]4(C)[C@]3(C)CC[C@@H]12 | 16 | 
14 | C=C(C)[C@@H]1CC[C@]2(C)[C@H](C(=O)C=C3[C@@H]4C[C@@](C)(C(=O)OC)CC[C@]4(C)CC[C@]32C)[C@@]1(C)CCC(=O)NC(C)C | 31.4 | 
15 | C=C(C)[C@@H]1CC[C@]2(C)[C@H](C(=O)C=C3[C@@H]4C[C@@](C)(C(=O)OCc5ccccc5)CC[C@]4(C)CC[C@]32C)[C@@]1(C)CCC(=O)OC | 9.41 | viability at 5 µM [1]: 20%; viability at 30 µM [2]: 66%; viability at 3 µM [3]: 22%; viability at 50 µM [4]: 68%; viability at 10 µM [5]: 50%; cytotoxic inhibition at 1 µM [7]: 32%
16 | C=C(C)[C@@H]1CC[C@]2(C)[C@H](C(=O)C=C3[C@@H]4C[C@@](C)(C(=O)NC(C)C)CC[C@]4(C)CC[C@]32C)[C@@]1(C)CCC(=O)NCC | 12.8 | Activity (PC-3): Active; Activity [8]: Non-toxic
17 | COC(=O)[C@@]1(C)CC[C@]2(C)CC[C@]3(C)C(=CC(=O)[C@@H]4[C@@]5(C)CCC(=O)C(C)(C)[C@@H]5CC[C@]43C)[C@@H]2C1 | 56.5 | 
18 | C=C(C)[C@@H]1CC[C@]2(C)[C@H](C(=O)C=C3[C@@H]4C[C@@](C)(C(=O)OC)CC[C@]4(C)CC[C@]32C)[C@@]1(C)CCC(=O)OC(C)C | 25.3 | 
19 | C=C(C)[C@@H]1CC[C@]2(C)[C@H](C(=O)C=C3[C@@H]4C[C@@](C)(C(=O)OCc5ccccc5)CC[C@]4(C)CC[C@]32C)[C@@]1(C)CCC(=O)NCC | 42.7 | 
20 | COC(=O)[C@@]1(C)CC[C@]2(C)CC[C@]3(C)C(=CC(=O)[C@@H]4[C@@]5(C)CCC(=O)OC(C)(C)[C@@H]5CC[C@]43C)[C@@H]2C1 | 24.3 | 
21 | CC(C)NC(=O)[C@@]1(C)CC[C@]2(C)CC[C@]3(C)C(=CC(=O)[C@@H]4[C@@]5(C)CCC(=O)OC(C)(C)[C@@H]5CC[C@]43C)[C@@H]2C1 | 25.7 | 
22 | C=C(C)[C@@H]1CC[C@]2(C)[C@H](C(=O)C=C3[C@@H]4C[C@@](C)(C(=O)OC)CC[C@]4(C)CC[C@]32C)[C@@]1(C)CCC(=O)O | 20.7 | 
23 | C=C(C)[C@@H]1CC[C@]2(C)[C@H](C(=O)C=C3[C@@H]4C[C@@](C)(C(=O)OCc5ccccc5)CC[C@]4(C)CC[C@]32C)[C@@]1(C)CCC(=O)O | 2.34 | 
24 | C=C(C)[C@@H]1CC[C@]2(C)[C@H](C(=O)C=C3[C@@H]4C[C@@](C)(C(=O)OCc5ccccc5)CC[C@]4(C)CC[C@]32C)[C@@]1(C)CCC(=O)OC(C)C | 18.2 | 
25 | C=C(C)[C@@H]1CC[C@]2(C)[C@H](C(=O)C=C3[C@@H]4C[C@@](C)(C(=O)NC(C)C)CC[C@]4(C)CC[C@]32C)[C@@]1(C)CCC(=O)NCCC | > 50 | 
26 | CC1(C)[C@@H](O)CC[C@]2(C)[C@H]3C(=O)C=C4[C@@H]5C[C@@](C)(C(=O)O)CC[C@]5(C)CC[C@@]4(C)[C@]3(C)CC[C@@H]12 [ENOXOLONE] | 27.3 | 
27 | C=C(C)[C@@H]1CC[C@]2(C)[C@H](C(=O)C=C3[C@@H]4C[C@@](C)(C(=O)NC(C)C)CC[C@]4(C)CC[C@]32C)[C@@]1(C)CCC(=O)OC(C)C | 29.2 | 
28 | N#CC(C#N)=NNc1cccc(Cl)c1 [CARBONYL CYANIDE M-CHLOROPHENYLHYDRAZONE] |  | Activity [14]: 48.42%; Activity [15]: 52.06%
